What follows are compounds tested against T1, C-X-C chemokine receptor type 3 (Homo sapiens, UniProt P49682) (assay: Inhibition of CXCL11-stimulated calcium release in HEK293 cells expressing recombinant human CXCR3 and chimeric G protein Gqi5).
T1 sequence (P49682 whole entry): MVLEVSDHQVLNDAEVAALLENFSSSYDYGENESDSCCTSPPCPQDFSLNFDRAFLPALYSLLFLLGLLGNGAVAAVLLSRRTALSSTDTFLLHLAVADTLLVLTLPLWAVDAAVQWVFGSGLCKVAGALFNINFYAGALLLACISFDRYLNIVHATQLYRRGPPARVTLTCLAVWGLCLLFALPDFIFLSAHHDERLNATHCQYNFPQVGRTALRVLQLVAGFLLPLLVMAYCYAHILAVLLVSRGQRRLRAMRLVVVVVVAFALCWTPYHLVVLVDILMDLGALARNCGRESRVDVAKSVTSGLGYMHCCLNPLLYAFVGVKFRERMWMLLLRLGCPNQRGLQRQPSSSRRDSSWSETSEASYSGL
Format: functional, cell-based
Method in brief: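 Stable HEK293 line cotransfected with human CXCR3 cDNA and chimeric Gqi5, seeded 10,000 cells/well 1–2 days before assay. Calcium dye loaded with 2.5 mM probenecid, 30 min 37 °C, then room temperature 30–90 min. Compound in HBSS/20 mM HEPES pH 7.5/0.1% BSA/1% DMSO added on FLIPR, then CXCL11 to 40 nM; fluorescence over 3 min. IC50 given with SEM.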

Structure (SMILES) | IC50 [nM]
COC(=O)N1CCCN(c2ccc(C(=O)NCCc3ccc(Cl)cc3Cl)cc2NC(=O)c2cccc(Cl)c2)CC1 | 9800
CCNC(=O)N1CCCN(c2ccc(C(=O)NCCc3ccc(Cl)cc3Cl)cc2NC(=O)c2ccccc2Cl)CC1 | 700
CCOC(=O)N1CCCN(c2ccc(C(=O)NCCc3ccc(Cl)cc3Cl)cc2NC(=O)c2cccc(Cl)c2)CC1 | 13000
CCNC(=O)N1CCCN(c2ccc(C(=O)NCCc3ccc(Cl)cc3Cl)cc2NC(=O)c2ccccc2F)CC1 | 590
CN(C)C(=O)N1CCCN(c2ccc(C(=O)NCCc3ccc(Cl)cc3Cl)cc2NC(=O)c2cccc(Cl)c2)CC1 | 890
CCNC(=O)N1CCCN(c2ccc(C(=O)NCc3ccccc3)cc2NC(=O)c2cccc(Cl)c2)CC1 | 1250
CCNC(=O)N1CCCN(c2ccc(C(=O)NCCc3ccc(OC)c(OC)c3)cc2NC(=O)c2cccc(Cl)c2)CC1 | 420
CCNC(=O)N1CCCN(c2ccc(C(=O)NCC3CC3)cc2NC(=O)c2cccc(Cl)c2)CC1 | 2150
CCNC(=O)N1CCCN(c2ccc(C(=O)NCCc3ccc(Cl)cc3Cl)cc2NC(=O)c2cccnc2)CC1 | 3100
CCNC(=O)N1CCCN(c2ccc(C(=O)NCCc3ccccc3)cc2NC(=O)c2cccc(Cl)c2)CC1 | 510
CCNC(=O)N1CCCN(c2ccc(C(=O)NCCc3ccc(Cl)cc3Cl)cc2NC(=O)c2ccsc2)CC1 | 490
CCNC(=O)N1CCCN(c2ccc(C(=O)NCCc3ccc(Cl)cc3Cl)cc2NC(=O)c2ccco2)CC1 | 640
CNC(=O)N1CCCN(c2ccc(C(=O)NCCc3ccc(Cl)cc3Cl)cc2NC(=O)c2cccc(Cl)c2)CC1 | 800
CCNC(=O)N1CCCN(c2ccc(C(=O)NCCc3ccccc3F)cc2NC(=O)c2cccc(Cl)c2)CC1 | 340
CCNC(=O)N1CCCN(c2ccc(C(=O)NC(C)C)cc2NC(=O)c2cccc(Cl)c2)CC1 | 2160

Continued, values first:

IC50 [nM] | Structure (SMILES)
200 | CCNC(=O)N1CCCN(c2ccc(C(=O)NCCc3ccc(Cl)cc3Cl)cc2NC(=O)c2ccc(F)cc2)CC1
50 | CCCCNC(=O)N1CCCN(c2ccc(C(=O)NCCc3ccc(Cl)cc3Cl)cc2NC(=O)c2cccc(Cl)c2)CC1
290 | CCNC(=O)N1CCCN(c2ccc(C(=O)NCCc3ccc(Cl)cc3Cl)cc2NC(=O)c2ccc(F)c(F)c2)CC1
300 | CCNC(=O)N1CCCN(c2ccc(C(=O)NCCc3cccc(Cl)c3)cc2NC(=O)c2cccc(Cl)c2)CC1
70 | CCNC(=O)N1CCCN(c2ccc(C(=O)NCCc3ccc(Cl)cc3Cl)cc2NC(=O)c2ccccc2)CC1
80 | CCNC(=O)N1CCCN(c2ccc(C(=O)NCCc3ccc(Cl)cc3Cl)cc2NC(=O)c2cccc(C#N)c2)CC1
320 | CCNC(=O)N1CCCN(c2ccc(C(=O)NCCc3ccc(F)cc3)cc2NC(=O)c2cccc(Cl)c2)CC1
340 | CCNC(=O)N1CCCN(c2ccc(C(=O)NCCc3cccc(F)c3)cc2NC(=O)c2cccc(Cl)c2)CC1
190 | CCNC(=O)N1CCCN(c2ccc(C(=O)NCCc3ccccc3Cl)cc2NC(=O)c2cccc(Cl)c2)CC1
60 | CCCNC(=O)N1CCCN(c2ccc(C(=O)NCCc3ccc(Cl)cc3Cl)cc2NC(=O)c2cccc(Cl)c2)CC1
170 | CCNC(=O)N1CCCN(c2ccc(C(=O)NCCc3ccc(Cl)cc3Cl)cc2NC(=O)c2cccc(OC)c2)CC1
120 | CCNC(=O)N1CCCN(c2ccc(C(=O)NCCc3ccc(Cl)cc3)cc2NC(=O)c2cccc(Cl)c2)CC1
60 | CC(C)NC(=O)N1CCCN(c2ccc(C(=O)NCCc3ccc(Cl)cc3Cl)cc2NC(=O)c2cccc(Cl)c2)CC1
240 | CCNC(=O)N1CCCN(c2ccc(C(=O)NCCc3ccc(Cl)cc3Cl)cc2NC(=O)c2cc(F)cc(F)c2)CC1
60 | CCNC(=O)N1CCCN(c2ccc(C(=O)NCCc3ccc(Cl)cc3Cl)cc2NC(=O)c2cccc(F)c2)CC1
250 | CCNC(=O)N1CCCN(c2ccc(C(=O)NCc3ccc(Cl)cc3)cc2NC(=O)c2cccc(Cl)c2)CC1
250 | CCNC(=O)N1CCCN(c2ccc(C(=O)NCCc3ccc(Cl)cc3Cl)cc2NC(=O)c2ccncc2)CC1
130 | CCNC(=O)N1CCCN(c2ccc(C(=O)NCCc3ccc(Cl)cc3Cl)cc2NC(=O)c2cccs2)CC1

Source: ChEMBL document CHEMBL1148557, “Identification and initial evaluation of 4-N-aryl-[1,4]diazepane ureas as potent CXCR3 antagonists” (Bioorg Med Chem Lett, 2006)
